Source: PubChem BioAssay (Broad Institute)
E-sel inducer = E-selectin induction in HUVECs, primary screen, imaging, HUVEC, immunofluorescence imaging, single point | P16581 | normalized: neutral wells 0, TNF-alpha wells 100 | activation, % at 7.58 µM | hit rate 0.37% among 260,000 | AID 686992, 2013;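 active = mean E-selectin-positive cell signal at least 10% of the positive control, reached in at least 60% of replicates, without over 20% cell loss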
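material = human umbilical vein endothelial cells (HUVEC), E-selectin induction | quantity = 3,000 cells/well | medium = EGM-2 growth medium on 0.1% gelatin-coated wells | technique = immunofluorescence imaging | read-out basis = % PE-positive cells | control set = TNF-alpha positive control, DMSO neutral control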
SIRT5 block = SIRT5 desuccinylase inhibitors, primary screen, biochemical, fluorescence imaging, single point, set 5 | NAD-dependent protein deacylase sirtuin-5, mitochondrial (Homo sapiens), Q9NXA8 | AID 652115, 2013 | Purified SirT5, succinyl-peptide AMC, trypsin-coupled fluorescence | inhibition, % at 15 µM | hit rate 1.1% among 330,000; in the data active = inhibition above about 15%
Target sequence (Q9NXA8 whole entry, looked up): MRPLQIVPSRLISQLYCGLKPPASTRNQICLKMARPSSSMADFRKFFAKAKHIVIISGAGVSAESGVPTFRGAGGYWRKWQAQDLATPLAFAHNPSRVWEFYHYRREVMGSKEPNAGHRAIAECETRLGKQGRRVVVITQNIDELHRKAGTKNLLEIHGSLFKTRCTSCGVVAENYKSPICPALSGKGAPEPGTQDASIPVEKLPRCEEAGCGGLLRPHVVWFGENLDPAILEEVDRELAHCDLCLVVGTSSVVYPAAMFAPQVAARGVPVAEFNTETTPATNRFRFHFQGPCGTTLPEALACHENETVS
FN deposition inh = inhibitors of fibronectin matrix deposition, primary screen, AH1F cells, Alexa488-fibronectin fluorescence, plate reader | AID 743247, 2014 | AH1F fibroblasts, overnight | hit rate 0.086% among 350,000 | inhibition, % at 12.6 µM;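 active = mean inhibition across replicates of 30% or more, regardless of how many single replicates reach that level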;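 note: positive control wells lacked labelled fibronectin entirely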
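Test system: AH1F fibroblast monolayer depositing Alexa488-labelled fibronectin into matrix. Input: 10000 cells per well. Technique: fluorescence, ex 485 nm, em 525 nm. Buffer or medium: DMEM plus 2% serum, read in PBS. Timing: 1 h cell adhesion before compound, then overnight fibronectin incubation. Compound: single dose, pinned. Read-out basis: inhibition from reduced deposited-fibronectin fluorescence.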
Ecoli rRNA inh = reduced GFP signal of wild-type E. coli, primary screen, bacterial rRNA inhibitor project, GFP/RFP fluorescence, OD600, single point. GFP signal change (wild-type ribosome), % (concentration not given with the values). E. coli WT GFP vs humanized-ribosome RFP mutants, 24 h; hits give low values; DMSO median 0, no signal -100. AID 720706, 2013. hit rate 1.6% among 350,000;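 active = significant combined selectivity score with lowered wild-type GFP, culture density cut under 30%, mutant RFP and density less affected; inactive = any of these conditions unmet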
FGF22 binding = binders of human FGF22 protein, primary screen, FGF22 synaptogenesis inhibitor project, biophysical, thermal shift, single point | activity (Tm shift, normalised), % at 9.99 µM | recombinant FGF22 thermal shift, SYPRO orange fluorescence; percent of sucrose octasulfate shift, DMSO zero | Fibroblast growth factor 22 (Homo sapiens), Q9HCT0 | hit rate 1.5% among 340,000;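 active = mean Tm shift, scaled 0 neutral to 100 positive control, at about 1.3% or above, every replicate too, limit read from the data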
Target sequence (Q9HCT0 whole entry, looked up): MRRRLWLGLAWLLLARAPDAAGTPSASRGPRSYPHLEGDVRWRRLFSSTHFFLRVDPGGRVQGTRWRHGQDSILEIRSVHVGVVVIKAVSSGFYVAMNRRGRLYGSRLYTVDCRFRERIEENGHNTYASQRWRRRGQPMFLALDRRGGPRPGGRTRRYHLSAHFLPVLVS
Statin myotox sup = suppressors of statin myotoxicity in C2C12 myotubes, primary screen, cell-based, single point, plate reader; C2C12 myotubes + simvastatin, ATP luminescence, 48 h; scaled: DMSO 0, geranylgeraniol control 100; rescue of ATP level, % at 7.49 µM; hit rate 0.78% among 330,000;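 active = mean ATP rescue above about 67%, or every replicate alone reaching that limit, limit read from the data, passing the limit was not always enough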;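 note: myotubes were challenged with 10 µM simvastatin during compound exposure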
* hit, by the source's call; . = not tested or not shown. Sampled rows, rich in hits. Any-hit rate of the full collection: about 4%.

SMILES	E-sel inducer	SIRT5 block	FN deposition inh	Ecoli rRNA inh	FGF22 binding	Statin myotox sup
COc1cccc(NC(=O)Nc2ccc3c(c2)OC[C@@H](C)NC[C@H](C)[C@@H](OC)CN(C)C3=O)c1	0	-1	-1	0	0	3
CC(C)CC#Cc1cnc2c(c1)C(=O)N([C@H](C)CO)C[C@@H](C)[C@H](CN(C)C(=O)Cc1ccccc1)O2	0	-3	-3	0	0	101*
CC(=O)NS(=O)(=O)c1ccc(NC(=S)NC(=O)Cc2ccccc2)cc1	.	-4	9	10	43*	6
C[C@@H]1CN([C@@H](C)CO)S(=O)(=O)c2ccc(-c3cccnc3)cc2O[C@@H]1CN(C)C(=O)c1cccc(F)c1	0	-1	11	-4	0	-5
C[C@@H]1CN([C@@H](C)CO)C(=O)c2cccc(NC(=O)Nc3cccc4ccccc34)c2O[C@H]1CN(C)CC1CC1	.	-5	-26	-5	0	17
CC(C)(C)NC(=O)NC(=O)CN1CCN(Cc2ccccc2)CC1	2	0	11	16	0	.
C[C@H](CO)N1C[C@H](C)[C@H](CN(C)CC2CC2)OCCCC[C@H](C)Oc2ccc(NC(=O)Nc3cccc4ccccc34)cc2C1=O	1	.	.	1	-1	.
CCS(=O)(=O)N1CC2(C1)[C@H](c1ccccc1)[C@@H](CO)N2C(=O)C1CC1	0	-1	.	2	0	.
COc1ccc(C(=O)C2CCCN(C(=O)c3noc4c3CCCC4)C2)c(C)c1 (configuration not stated)	2	-3	.	-15	0	-2
O=S(=O)(Nc1cccc(-n2cnnn2)c1)c1ccc(Cl)nc1	.	2	2	1	0	4
C[C@H]1CCCCO[C@H](CN(C)C(=O)Nc2ccc(F)cc2)[C@@H](C)CN([C@@H](C)CO)C(=O)c2cc(NS(=O)(=O)c3cccs3)ccc2O1	0	8	.	4	0	38
COC(=O)c1ccc(/C=C2/SC(=S)N(CCC(=O)N3CCOCC3)C2=O)cc1	.	-7	5	-3	0	71*
Cc1csc(CNc2ncnc3ccc(-c4cccc(Cl)c4)cc23)c1	0	34*	14	-16	0	-24
Cc1ccc(O)c(N=Cc2cc(Cc3ccccc3)cc([N+](=O)[O-])c2O)c1	0	-4	.	-38	43*	.
Cn1c(=O)c2c(nc(N/N=C/c3ccncc3)n2Cc2ccccc2)n(C)c1=O	0	0	4	-29*	-1	-1
COc1ccc(C(=O)Nc2ccccc2C(=O)NC(Cc2ccc(O)cc2)C(=O)NNC(=O)c2ccccc2Cl)cc1 (configuration not stated)	.	.	.	.	.	112*
Cc1ccc(S(=O)(=O)N(C)C[C@H]2Oc3ccc(NC(=O)Nc4ccc(C(F)(F)F)cc4)cc3C(=O)N([C@H](C)CO)C[C@H]2C)cc1	1	7	.	2	2.7*	-88
Cc1ccc(S(=O)(=O)Nc2cc(-c3ccccc3)nn2C)cc1Cl	53*	.	-4	-27	0	.
COc1ccc(S(=O)(=O)N(C)C[C@H]2OCCCC[C@@H](C)Oc3ccc(NS(=O)(=O)c4ccc(C)cc4)cc3C(=O)N([C@@H](C)CO)C[C@H]2C)cc1	0	24*	.	7	.	22
COc1ccc(NC(=O)N(C)C[C@@H]2Oc3cc(C#CCN(C)C)ccc3S(=O)(=O)N([C@H](C)CO)C[C@@H]2C)cc1	1	0	5	4	0	-33
C[C@@H]1CCCCO[C@@H](CN(C)Cc2ccc(Cl)c(Cl)c2)[C@@H](C)CN([C@@H](C)CO)C(=O)c2cc(NC(=O)c3ccccc3)ccc2O1	0	7	-1	5	0	.
Cc1ccc(Cl)cc1NC(=S)N(Cc1ccccc1)Cc1cccnc1	.	-1	.	-26*	0	.
CS(=O)(=O)N1CCN(C(=O)c2ccccc2F)CC1	.	.	5	.	.	95*
C[C@H](CO)N1C[C@H](C)[C@H](CN(C)Cc2ccc(-c3ccccc3)cc2)Oc2ccc(NC(=O)Cc3ccccc3)cc2CC1=O	-2	-5	.	0	0	32
COc1ccccc1C(=O)Nc1ccc2c(c1)C(=O)N(C)C[C@H](OC)[C@H](C)CN[C@H](C)CO2	0	-5	10	-1	0	10
SMILES	E-sel inducer	SIRT5 block	FN deposition inh	Ecoli rRNA inh	FGF22 binding	Statin myotox sup
Oc1ccccc1/C=N/Nc1nccnc1Cl	.	.	7	.	.	-14
O=C(Nc1nnc(C2=COCCO2)o1)c1ccc(Cc2ccccc2)cc1	1	0	15	-46*	0	.
COC(=O)[C@H]1[C@H](CO)[C@H]2Cn3c(ccc(-c4ccccc4F)c3=O)[C@H]2N1CC1CCOCC1	0	2	.	2	0	-6
C[C@@H]1CN([C@H](C)CO)C(=O)c2cc(/C=C/c3ccccc3)cnc2O[C@@H]1CN(C)C(=O)C1CC1	0	-27	4	4	0	.
Cc1ccc(S(=O)(=O)N[C@@H]2C=C[C@H](CC(=O)N3CCN(c4ccccc4)CC3)O[C@H]2CO)cc1	0	2	-5	-5	0	-2
NS(=O)(=O)c1ccc(CCNC(=O)c2ccc(Br)s2)cc1	.	1	4	16	43*	.
Cc1ccc(C(=O)N/N=C/c2cccc(OC(=O)/C=C/c3ccco3)c2)cn1	.	24*	2	10	0	.
CC(C)NC(=O)N(C)C[C@@H]1Oc2c(NS(C)(=O)=O)cccc2C(=O)N(C)C[C@H]1C	.	.	8	2	.	.
CN(C)/C=N/S(=O)(=O)c1ccc(Cl)cc1	.	-1	-3	14	43*	-3
Cc1cccc(Nc2nc(-c3ccc(F)cc3)cs2)n1	.	-5	-7	-18*	0	5
CCC(=O)Nc1nc2ccc(NC(=O)c3cc(OC)c(OC)c(OC)c3)cc2s1	1	-2	0	-36*	0	-27
O=C(O)CCN1CCc2ccccc21	.	.	-7	.	.	-5
CCOc1ccc(Br)cc1S(=O)(=O)NCc1ccc(S(N)(=O)=O)cc1	5	-2	6	-9	0	-1
Cc1onc(-c2c(F)cccc2Cl)c1C(=O)OCC(=O)NC(=O)NCC(C)C	.	1	.	-50	43*	.
CC(C)CC(=O)N(Cc1ccc(F)cc1)C1CCS(=O)(=O)C1 (configuration not stated)	13	-10	-20	11	-1	.
Oc1cccc(Oc2ncc(C(F)(F)F)cc2Cl)c1	132*	-2	9	-14	0	.
